From paper PMC3431965 (The Journal of organic chemistry, 2012)
Residue numbers refer to the chain shown, from its start.

Assays:
[1] = tested on: β-mannosidase (Roman snail); assay: Glycosidase inhibition assay, β-mannosidase; type: biochemical; details: 100 µM compound; substrate at Km
Method in brief: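 Test compound is at 100 µM. Enzyme addition starts the reaction, which runs 4–5 min at room temperature before quenching with 0.2 M sodium borate (pH 9.8). Absorbance is read at 405 nm and given as % remaining activity.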

[2] = tested on: α-glucosidase (Saccharomyces cerevisiae); assay: Glycosidase inhibition assay, α-glucosidase; type: biochemical; details: substrate at Km; for α-Glc % Ra (% remaining activity at 100 µM): 100 µM compound
[3] = molecular target: T1, testicular β-glucosidase 2 (Rattus norvegicus, UniProt Q5M868); assay: Testicular glucosidase assay; type: biochemical, Long Evans (LE) rat; details: for β-glucosidase 2 IC50 (LE rat): rat testicular microsomes, n.i. = no inhibition at 1000 µM concentration
T1 sequence (Q5M868 1-912): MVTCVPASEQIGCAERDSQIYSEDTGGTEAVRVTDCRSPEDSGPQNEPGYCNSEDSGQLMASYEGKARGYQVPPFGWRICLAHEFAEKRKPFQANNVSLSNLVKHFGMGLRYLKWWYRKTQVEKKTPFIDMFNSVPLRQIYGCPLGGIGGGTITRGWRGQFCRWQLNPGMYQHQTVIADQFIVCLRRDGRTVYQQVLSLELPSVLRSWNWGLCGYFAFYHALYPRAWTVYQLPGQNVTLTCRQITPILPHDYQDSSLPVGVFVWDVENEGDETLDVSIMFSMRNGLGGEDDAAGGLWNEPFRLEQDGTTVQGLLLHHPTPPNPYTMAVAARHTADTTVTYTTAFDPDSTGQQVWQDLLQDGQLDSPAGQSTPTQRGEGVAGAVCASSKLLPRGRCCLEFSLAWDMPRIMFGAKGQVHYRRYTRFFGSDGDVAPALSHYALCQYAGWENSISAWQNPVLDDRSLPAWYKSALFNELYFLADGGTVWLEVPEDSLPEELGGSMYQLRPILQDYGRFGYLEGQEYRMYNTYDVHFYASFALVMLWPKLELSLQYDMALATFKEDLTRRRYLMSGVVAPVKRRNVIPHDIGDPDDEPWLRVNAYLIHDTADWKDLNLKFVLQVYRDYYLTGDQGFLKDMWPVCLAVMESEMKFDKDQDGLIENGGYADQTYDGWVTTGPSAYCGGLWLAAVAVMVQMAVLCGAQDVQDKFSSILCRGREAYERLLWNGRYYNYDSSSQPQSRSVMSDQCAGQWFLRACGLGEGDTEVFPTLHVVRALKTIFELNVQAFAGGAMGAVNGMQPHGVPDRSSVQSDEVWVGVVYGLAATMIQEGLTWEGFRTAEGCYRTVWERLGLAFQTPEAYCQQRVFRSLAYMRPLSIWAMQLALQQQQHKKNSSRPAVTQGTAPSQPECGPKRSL

[4] = molecular target: T2, ceramide-specific glucosyltransferase (Rattus norvegicus, UniProt Q9R0E0); assay: Ceramide-specific glucosyltransferase assay, rat testicular microsomes; type: biochemical, Long Evans (LE) rat; details: for ceramide-specific glucosyltransferase IC50 (LE rat): rat testicular microsomes, n.i. = no inhibition at 1000 µM concentration
T2 sequence (Q9R0E0 1-394): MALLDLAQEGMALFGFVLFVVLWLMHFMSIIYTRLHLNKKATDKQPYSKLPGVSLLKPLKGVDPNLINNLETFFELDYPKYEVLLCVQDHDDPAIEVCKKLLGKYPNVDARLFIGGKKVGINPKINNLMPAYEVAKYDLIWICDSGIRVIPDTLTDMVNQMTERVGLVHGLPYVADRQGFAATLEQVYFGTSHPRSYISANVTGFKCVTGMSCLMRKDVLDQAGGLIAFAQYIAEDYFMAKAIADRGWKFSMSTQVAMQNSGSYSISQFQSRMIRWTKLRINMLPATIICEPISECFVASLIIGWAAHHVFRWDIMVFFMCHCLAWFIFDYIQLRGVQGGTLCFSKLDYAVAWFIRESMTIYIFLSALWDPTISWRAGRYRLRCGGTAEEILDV

[5] = molecular target: α-galactosidase (green coffee beans) (Coffea arabica, UniProt Q42656); assay: biochemical; details: for remaining activity at 100 µM: read-out: α-Gal % Ra (% remaining activity at 100 µM)
[6] = tested on: β-glucosidase (almond); assay: Glycosidase inhibition assay, β-glucosidase; type: biochemical; details: substrate at Km; for β-Glc % Ra (% remaining activity at 100 µM): 100 µM compound
Method in brief: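 Enzyme is added last; incubation is 4–5 min at room temperature, then 0.2 M sodium borate (pH 9.8) quenches. Absorbance at 405 nm gives % remaining activity at 100 µM compound. IC50 comes from non-linear fitting of relative activity versus concentration to a Hill-slope equation.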

[7] = molecular target: T3, α-mannosidase (jack bean) (Canavalia ensiformis, UniProt C0HJB3); assay: Glycosidase inhibition assay, α-mannosidase; type: biochemical; details: for remaining activity at 100 µM: read-out: α-Man % Ra (% remaining activity at 100 µM)
T3 sequence (C0HJB3 1-562 limits assumed): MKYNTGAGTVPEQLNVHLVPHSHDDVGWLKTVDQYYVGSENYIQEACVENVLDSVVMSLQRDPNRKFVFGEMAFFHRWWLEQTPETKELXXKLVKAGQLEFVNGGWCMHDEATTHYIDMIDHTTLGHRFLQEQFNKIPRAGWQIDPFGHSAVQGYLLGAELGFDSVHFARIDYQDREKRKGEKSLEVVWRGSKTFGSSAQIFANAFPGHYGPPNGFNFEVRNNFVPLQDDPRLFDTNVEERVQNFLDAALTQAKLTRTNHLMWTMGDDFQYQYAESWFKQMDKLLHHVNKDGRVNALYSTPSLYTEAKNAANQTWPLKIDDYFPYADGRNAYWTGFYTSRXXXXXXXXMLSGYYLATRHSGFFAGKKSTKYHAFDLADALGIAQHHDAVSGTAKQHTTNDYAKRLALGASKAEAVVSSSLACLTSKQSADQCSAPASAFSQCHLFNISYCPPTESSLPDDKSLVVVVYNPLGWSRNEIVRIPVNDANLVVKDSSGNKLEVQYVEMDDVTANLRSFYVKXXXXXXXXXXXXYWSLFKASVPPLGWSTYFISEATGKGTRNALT
T3 sequence (C0HJB3 563-981 partner limits assumed): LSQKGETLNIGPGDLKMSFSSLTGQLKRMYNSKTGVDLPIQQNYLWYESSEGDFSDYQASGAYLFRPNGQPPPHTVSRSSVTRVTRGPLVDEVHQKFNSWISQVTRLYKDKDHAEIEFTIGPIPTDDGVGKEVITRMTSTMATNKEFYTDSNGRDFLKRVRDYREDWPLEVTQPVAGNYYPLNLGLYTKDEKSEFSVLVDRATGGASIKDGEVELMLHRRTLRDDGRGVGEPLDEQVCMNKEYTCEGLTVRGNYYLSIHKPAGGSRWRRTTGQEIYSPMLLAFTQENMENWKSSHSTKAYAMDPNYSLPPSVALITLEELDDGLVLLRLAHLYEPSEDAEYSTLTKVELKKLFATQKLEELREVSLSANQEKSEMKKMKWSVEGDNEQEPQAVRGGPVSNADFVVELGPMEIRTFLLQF
Method in brief: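 Enzyme starts the reaction with test compound at 100 µM. After 4–5 min at room temperature, 0.2 M sodium borate (pH 9.8) quenches it. Absorbance is read at 405 nm and reported as % remaining activity.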

[8] = molecular target: T4, ceramide-specific glucosyltransferase (Mus musculus, UniProt O88693); assay: Ceramide-specific glucosyltransferase assay, mouse testicular microsomes; type: biochemical, C57BL/6 mouse; details: for ceramide-specific glucosyltransferase IC50 (C57BL/6, mouse): mouse testicular microsomes, n.i. = no inhibition at 1000 µM concentration
T4 sequence (O88693 1-394): T2 sequence (Q9R0E0 1-394) with E96D, R164K, K249R, A377T

[9] = molecular target: β-galactosidase (Escherichia coli) (Escherichia coli, UniProt P00722); assay: biochemical; details: for remaining activity at 100 µM: read-out: β-Gal % Ra (% remaining activity at 100 µM)
[10] = tested on: human spermatogenesis; details: cited from earlier work
[11] = tested on: spermatogenesis; details: C57B1/6J-related mouse strains; cited from earlier work
[12] = 100 µM compound, substrate at Km

α-galactosidase (green coffee beans), sequence (Q42656 16-378): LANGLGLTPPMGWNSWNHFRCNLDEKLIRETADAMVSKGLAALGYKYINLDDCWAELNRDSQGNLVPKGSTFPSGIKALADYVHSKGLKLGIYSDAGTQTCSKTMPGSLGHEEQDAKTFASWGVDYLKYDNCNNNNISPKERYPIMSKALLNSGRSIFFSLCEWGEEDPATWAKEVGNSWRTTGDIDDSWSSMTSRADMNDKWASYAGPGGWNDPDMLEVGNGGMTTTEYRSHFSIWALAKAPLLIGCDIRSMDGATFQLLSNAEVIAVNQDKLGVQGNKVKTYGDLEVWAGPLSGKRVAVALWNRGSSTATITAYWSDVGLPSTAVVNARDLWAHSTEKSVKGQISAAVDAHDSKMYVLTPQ
β-galactosidase (Escherichia coli), sequence (P00722 2-1024): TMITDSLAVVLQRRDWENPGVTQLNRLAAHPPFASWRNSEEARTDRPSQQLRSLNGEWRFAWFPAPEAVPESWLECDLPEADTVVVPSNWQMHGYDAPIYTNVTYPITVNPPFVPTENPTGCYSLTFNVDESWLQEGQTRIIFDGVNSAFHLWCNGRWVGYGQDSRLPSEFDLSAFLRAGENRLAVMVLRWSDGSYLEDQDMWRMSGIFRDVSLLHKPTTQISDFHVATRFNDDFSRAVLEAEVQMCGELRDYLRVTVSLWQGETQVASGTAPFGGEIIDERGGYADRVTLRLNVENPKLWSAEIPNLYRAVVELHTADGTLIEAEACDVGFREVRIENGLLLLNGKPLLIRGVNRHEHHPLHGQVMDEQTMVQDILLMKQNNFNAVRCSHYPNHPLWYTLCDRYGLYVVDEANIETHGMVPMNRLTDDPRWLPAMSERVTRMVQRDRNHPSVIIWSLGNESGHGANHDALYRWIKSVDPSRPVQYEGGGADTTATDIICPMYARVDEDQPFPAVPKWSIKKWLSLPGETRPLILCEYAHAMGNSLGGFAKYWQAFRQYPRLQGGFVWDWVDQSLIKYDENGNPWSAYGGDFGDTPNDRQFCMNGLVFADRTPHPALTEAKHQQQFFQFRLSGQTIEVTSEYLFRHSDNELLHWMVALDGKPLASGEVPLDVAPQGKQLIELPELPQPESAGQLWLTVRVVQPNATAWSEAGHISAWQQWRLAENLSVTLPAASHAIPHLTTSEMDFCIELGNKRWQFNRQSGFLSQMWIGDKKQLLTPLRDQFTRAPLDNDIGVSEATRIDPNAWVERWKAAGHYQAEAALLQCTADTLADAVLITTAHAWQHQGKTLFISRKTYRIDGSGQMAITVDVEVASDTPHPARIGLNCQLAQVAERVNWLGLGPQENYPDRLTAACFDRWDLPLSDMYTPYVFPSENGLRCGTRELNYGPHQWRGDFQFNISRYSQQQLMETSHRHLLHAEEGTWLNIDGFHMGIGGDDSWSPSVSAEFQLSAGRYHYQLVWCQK

CCCCN1CCC[C@@H](O)[C@H](O)[C@@H](O)C1 [Compound 1, (3S,4S,5R)-1-Butylazocane-3,4,5-triol]
β-Man % Ra (% remaining activity at 100 µM) [1]: 100% | α-Glc % Ra (% remaining activity at 100 µM) [2]: 93% | β-glucosidase 2 IC50 (LE rat) [3]: did not show inhibitory activity and n.i. | ceramide-specific glucosyltransferase IC50 (LE rat) [4]: n.i. | remaining activity at 100 µM [5]: 100% | β-Glc % Ra (% remaining activity at 100 µM) [6]: 37% | IC50 ([6]; read-out: β-Glc IC50): 87 µM | remaining activity at 100 µM [7]: 100% | ceramide-specific glucosyltransferase IC50 (C57BL/6, mouse) [8]: n.i. | remaining activity at 100 µM [9]: 98%

CCCCN1[C@@H](CO)C(O)[C@@H]1CO [Compound 26, ((2S,4S)-1-Butyl-3-hydroxyazetidine-2,4-diyl)dimethanol]
β-Man % Ra (% remaining activity at 100 µM) [1]: 95% | α-Glc % Ra (% remaining activity at 100 µM) [2]: 90% | IC50 [3]: > 300 µM | IC50 [4]: > 300 µM | remaining activity at 100 µM [5]: 98% | β-Glc % Ra (% remaining activity at 100 µM) [6]: 82% | remaining activity at 100 µM [7]: 98% | IC50 [8]: > 300 µM | remaining activity at 100 µM [9]: 96%

CCCCCCCCCN1[C@H](CO)C(O)[C@H]1CO [Compound 23, ((2R,4R)-3-Hydroxy-1-nonylazetidine-2,4-diyl)dimethanol]
β-Man % Ra (% remaining activity at 100 µM) [1]: 115% | α-Glc % Ra (% remaining activity at 100 µM) [2]: 100% | IC50 [3]: > 300 µM | IC50 [4]: > 300 µM | remaining activity at 100 µM [5]: 99% | β-Glc % Ra (% remaining activity at 100 µM) [6]: 95% | remaining activity at 100 µM [7]: 100% | IC50 [8]: > 300 µM | remaining activity at 100 µM [9]: 88%

CCCCCCCCCN1C/C=C\[C@@H](O)[C@H](O)[C@@H](O)C1 [Compound 4, (3S,4S,5R,Z)-1-Nonyl-1,2,3,4,5,8-hexahydroazocine-3,4,5-triol]
β-Man % Ra (% remaining activity at 100 µM) [1]: 99% | α-Glc % Ra (% remaining activity at 100 µM) [2]: 90% | IC50 [3]: 904 µM | ceramide-specific glucosyltransferase IC50 (LE rat) [4]: n.i. | remaining activity at 100 µM [5]: 100% | β-Glc % Ra (% remaining activity at 100 µM) [6]: 44% | remaining activity at 100 µM [7]: 100% | ceramide-specific glucosyltransferase IC50 (C57BL/6, mouse) [8]: n.i. | remaining activity at 100 µM [9]: 90%

CCCCCCCCCN1[C@@H](CO)C(O)[C@@H]1CO [Compound 27, ((2S,4S)-3-Hydroxy-1-nonyl-azetidine-2,4-diyl)dimethanol]
β-Man % Ra (% remaining activity at 100 µM) [1]: 106% | α-Glc % Ra (% remaining activity at 100 µM) [2]: 100% | IC50 [3]: 70 µM | IC50 [4]: > 300 µM | remaining activity at 100 µM [5]: 57% | β-Glc % Ra (% remaining activity at 100 µM) [6]: 95% | remaining activity at 100 µM [7]: 99% | IC50 [8]: > 300 µM | remaining activity at 100 µM [9]: 99%

CCCCN1C[C@@H](O)[C@@H](O)[C@@H](O)[C@H](O)[C@@H](O)C1 [Compound 5, (3S,4R,5S,6R,7R)-1-Butylazocane-3,4,5,6,7-pentaol]
β-Man % Ra (% remaining activity at 100 µM) [1]: 100% | α-Glc % Ra (% remaining activity at 100 µM) [2]: 89% | β-glucosidase 2 IC50 (LE rat) [3]: did not show inhibitory activity and n.i. | ceramide-specific glucosyltransferase IC50 (LE rat) [4]: n.i. | α-Gal % Ra (% remaining activity at 100 µM) [5, 12]: 100% | β-Glc % Ra (% remaining activity at 100 µM) [6]: 87% | α-Man % Ra (% remaining activity at 100 µM) [7, 12]: 100% | ceramide-specific glucosyltransferase IC50 (C57BL/6, mouse) [8]: n.i. | β-Gal % Ra (% remaining activity at 100 µM) [9, 12]: 95%

CCCCN1C[C@H](O)[C@@H](O)[C@H](O)[C@H]1CO [NB-DNJ, N-butyldeoxynojirimycin]
effects on human spermatogenesis [10]: no discernible effects | IC50 ([2]; read-out: α-Glc IC50): 1030 µM | effect on spermatogenesis [11]: active
